Reference: ChEMBL document CHEMBL4811236, “New class of hantaan virus inhibitors based on conjugation of the isoindole fragment to (+)-camphor or (-)-fenchone hydrazonesv” (Bioorg Med Chem Lett, 2021)

Columns and labels:
[1] = Cytotoxicity against human HEK293T cells measured after 72 hrs by MTT assay; assay type: cell-based, HEK-293T
Summary of the method: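 HEK293T cells were exposed to compounds for 72 h. CC50 was the concentration causing 50% cell death, reported as M ± I95, n = 3.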

[2] = test system: Vesicular stomatitis virus; assay: Antiviral activity against pseudotyped recombinant vesicular stomatitis virus delta G Gn-Gc infected HEK293T cells assessed as reduction in virus replication incubated for 48 hrs by luminescence assay; assay type: functional, organism-based; conditions: HEK-293T
Summary of the method: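 Gn-Gc-pseudotyped VSV-ΔG particles were made by transfecting HEK293T cells with a Hantaan 76–118 Gn-Gc plasmid, adding VSV-ΔG-G after 48 h, and harvesting the supernatant 48 h later. Pseudovirus (500,000 RLU) was preincubated with a range of compound concentrations for 1 h, then a HEK293T cell suspension was added. IC50 reported as M ± I95, n = 3.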

[3] = Cytotoxicity against MDCK cells by MTT assay; assay type: cell-based, Canis lupus familiaris; conditions: dog
[4] = Selective index, ratio of CC50 for MDCK cells to IC50 for Hantaan 76-118; assay type: toxicity; conditions: dog, read-out: Ratio CC50/IC50
[5] = test system: Orthohantavirus hantanense; assay: Antiviral activity against Hantaan 76-118 pseudovirus infected in MDCK cells assessed as reduction in virus replication incubated for 48 hrs by luminescence assay; assay type: functional, organism-based
[6] = Selective index, ratio of CC50 for HEK293T cells to IC50 for antiviral activity against pseudotyped recombinant vesicular stomatitis virus delta G Gn-Gc infected HEK293T cells; assay type: toxicity; conditions: human, read-out: Ratio CC50/IC50
Summary of the method: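 Selectivity index was calculated as CC50 (HEK293T, 72 h exposure) divided by IC50 against rVSV-ΔG-Gn-Gc pseudovirus in HEK293T cells.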

[7] = test system: Orthohantavirus hantanense; assay: Antiviral activity against HTNV strain 76-118 infected african green monkey Vero E6 cells measured after 3 days by plaque-formation assay; assay type: functional, organism-based; conditions: 76-118, Vero C1008, 72 h
[8] = Orthohantavirus hantanense, 76-118, MDCK, 48 h, read-out: IC50

SMILES | CC50 at 72 h [1] [µM] | IC50 [2] [µM] | CC50 at 336 h [3] [µM] | selectivity ratio [4] | IC50 [5, 8] [µM] | selectivity ratio [6] | IC50 ([5]; mdck) | EC50 [7] [µM]
CSc1nc2[nH]nc([N+](=O)[O-])c(=O)n2n1 | 1510 | 408 | 368 | 26 | 14 | 4 |  | 
CC1(C)[C@@H]2CC[C@@]1(C)/C(=N/NC(=O)c1ccccc1)C2 | 1100 | 780 | > 150 |  |  |  | Not Active | 
CC1(C)[C@@H]2CC[C@@]1(C)/C(=N/NC(=O)c1cccc3c1C(=O)N(Cc1ccccc1)C3)C2 |  |  | > 300 |  |  |  | Not Active | 
O=c1c2ncn([C@@H]3O[C@H](CO)[C@@H](O)[C@H]3O)c2ncn1-c1cccc(F)c1 |  |  |  |  |  |  |  | 94
CCN1CC23C=CC(O2)C(C(=O)N/N=C2\C[C@H]4CC[C@]2(C)C4(C)C)C3C1=O (mixture of isomers) | 1070 | 790 | 250 |  |  |  | Not Active | 
CC12C=CC3(CN(Cc4ccccc4)C(=O)C3C1C(=O)N/N=C1\C[C@H]3CC[C@]1(C)C3(C)C)O2 (mixture of isomers) | 335 | 147 | 245 | 7 | 33 | 2 |  | 
COCCN1CC23C=CC(O2)C(C(=O)N/N=C2\C[C@H]4CC[C@]2(C)C4(C)C)C3C1=O (mixture of isomers) | 1030 | > 800 | 250 |  |  |  | Not Active | 
CC12C=CC3(CN(c4ccccc4)C(=O)C3C1C(=O)N/N=C1\C[C@H]3CC[C@]1(C)C3(C)C)O2 (mixture of isomers) | 448 | 96 | 142 | 10 | 14 | 4 |  | 
COc1ccc(N2CC34C=CC(C)(O3)C(C(=O)N/N=C3\C[C@H]5CC[C@]3(C)C5(C)C)C4C2=O)cc1 (mixture of isomers) |  |  | 120 | 6 | 19 |  |  | 
CC1(C)[C@@H]2CC[C@@]1(C)/C(=N/NC(=O)C1C3C=CC4(CN(Cc5ccccc5)C(=O)C14)O3)C2 (mixture of isomers) | 860 | 750 | 250 |  |  |  | Not Active | 
COc1ccc(N2CC34C=CC(C)(O3)C(C(=O)N/N=C3\C(C)(C)[C@H]5CC[C@]3(C)C5)C4C2=O)cc1 (mixture of isomers) | 152 | 74 | 292 | 9 | 30 | 2 |  | 
CC12C=CC3(CN(c4ccc(Br)cc4)C(=O)C3C1C(=O)N/N=C1\C[C@H]3CC[C@]1(C)C3(C)C)O2 (mixture of isomers) | 175 | 120 | 78 |  |  |  | Not Active | 
CC12C=CC3(CN(c4ccccc4)C(=O)C3C1C(=O)N/N=C1\CC3CCC1C3)O2 (mixture of isomers) |  |  | 269 | 9 | 28 |  |  | 
CCC12C=CC3(CN(c4ccccc4)C(=O)C3C1C(=O)N/N=C1\C(C)(C)[C@H]3CC[C@]1(C)C3)O2 (mixture of isomers) |  |  | 120 | 3 | 40 |  |  | 
CC12C=CC3(CN(c4ccc(Br)cc4)C(=O)C3C1C(=O)N/N=C1\C(C)(C)[C@H]3CC[C@]1(C)C3)O2 (mixture of isomers) | 78 | 65 | 80 |  |  |  | Not Active | 
CC12C=CC3(CN(CCc4ccccc4)C(=O)C3C1C(=O)N/N=C1\C[C@H]3CC[C@]1(C)C3(C)C)O2 (mixture of isomers) | 216 | 69 | 195 | 4 | 42 | 3 |  | 
CCCCN1CC23C=CC(C)(O2)C(C(=O)N/N=C2\C[C@H]4CC[C@]2(C)C4(C)C)C3C1=O (mixture of isomers) |  |  | 246 | 9 | 26 |  |  | 
CC1(C)[C@@H]2CC[C@@]1(C)/C(=N/NC(=O)C1C3OC4(CN(c5ccccc5)C(=O)C14)C1OC31)C2 (mixture of isomers) | 1040 | 195 | 195 | 5 | 37 | 5 |  | 
CC12CCC3(CN(c4ccccc4)C(=O)C3C1C(=O)N/N=C1\C[C@H]3CC[C@]1(C)C3(C)C)O2 (mixture of isomers) | 1450 | 375 | 130 | 6 | 20 | 3 |  | 
CC12C=CC3(CN(c4ccccc4)C(=O)C3C1C(=O)N/N=C1\C(C)(C)[C@H]3CC[C@]1(C)C3)O2 (mixture of isomers) | 1180 | 431 | 1060 | 140 | 7.6 | 3 |  | 
CC(C)N1CC23C=CC(C)(O2)C(C(=O)N/N=C2\C[C@H]4CC[C@]2(C)C4(C)C)C3C1=O (mixture of isomers) | > 2500 | 468 | 250 | 3 | 92 | 5 |  | 
NC(=O)c1ncn([C@@H]2O[C@H](CO)[C@@H](O)[C@H]2O)n1 [RIBAVIRIN] |  |  | 20 |  |  |  | Not Active | 
